Our source for the MIC and IC50 values is ChEMBL document CHEMBL3861972, “Actinomadurol, an Antibacterial Norditerpenoid from a Rare Actinomycete, Actinomadura sp. KC 191” (J Nat Prod, 2016).

Assay [1] concerns Staphylococcus aureus. In words: Antibacterial activity against Staphylococcus aureus ATCC 6538p after 24 hrs by serial two fold dilution method. The assay is classed as functional. Put shortly: (§1)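 Broth microdilution MIC. Bacteria grown overnight in LB broth at 37 °C, harvested by centrifugation and washed twice in sterile distilled water. Compound DMSO stocks were diluted in Standard method broth to give serial 2-fold dilutions from 100 to […] μg/mL. About 10^5 cfu/mL of test bacteria were added per well, and plates were incubated 24 h at 37 °C.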

Assay [2] concerns Aspergillus fumigatus. In words: Antifungal activity against Aspergillus fumigatus. Type of assay: functional.
Assay [3] can be described thus: Antifungal activity against Trichophyton rubrum. The assay is classed as functional.
Assay [4] is described as follows: Antifungal activity against Trichophyton mentagrophytes. The assay is classed as functional.
The test system of assay [5] is Bacillus spizizenii. Put plainly: Antibacterial activity against Bacillus subtilis ATCC 6633 after 24 hrs by serial two fold dilution method. The conditions noted are these: ATCC 6633, 24 h. Type of assay: functional. The gist of the method:
as §1

The test system of assay [6] is Kocuria rhizophila. In words: Antibacterial activity against Kocuria rhizophila NBRC 12708 after 24 hrs by serial two fold dilution method. Type of assay: functional. The conditions noted are these: NBRC 12708, 24 h. Put shortly: as §1
The subject of assay [7] is Proteus hauseri. Put plainly: Antibacterial activity against Proteus hauseri NBRC 3851 after 24 hrs by serial two fold dilution method. Type of assay: functional. The conditions noted are these: NBRC 3851, 24 h. Put shortly:
as §1

The nature of assay [8]: Antibacterial activity against Salmonella enterica ATCC 14028 after 24 hrs by serial two fold dilution method. Type of assay: functional. The settings on record: ATCC 14028, 24 h. Put shortly:
as §1

The test system of assay [9] is Escherichia coli. In words: Antibacterial activity against Escherichia coli ATCC 25922 after 24 hrs by serial two fold dilution method. Type of assay: functional. The conditions noted are these: ATCC 25922, 24 h. Put shortly:
as §1

Assay [10] in a line: Growth inhibition of human A549 cells. The assay is classed as functional, cell-based.
Assay [11] is described as follows: Growth inhibition of human HCT116 cells. The assay is classed as functional, cell-based. The conditions noted are these: HCT-116.
Assay [12] in a line: Growth inhibition of human SNU638 cells. Type of assay: functional, cell-based. The conditions noted are these: SNU-638.
Assay [13] in a line: Growth inhibition of human SKHEP1 cells. The assay is classed as functional, cell-based. The settings on record: SK-HEP1.
The nature of assay [14]: Growth inhibition of human MDA-MB-231 cells. The assay is classed as functional, cell-based.
Assay [15] is described as follows: Growth inhibition of human K562 cells. Type of assay: functional, cell-based.
The test system of assay [16] is Candida albicans. In words: Antifungal activity against Candida albicans. Type of assay: functional.

Converted amounts (≈) assume the structure as drawn.

As for `C=C[C@]1(C)CCC2=C(C1)C(=O)C[C@H]1C(CO)=CC(=O)[C@@H](O)[C@]21C`, the minimal inhibitory concentration (MIC) in [1], in [2], in assay [3], in assay [4], in assay [5] and in assay [6] was over 100 µg/mL each time. Moreover, the minimum inhibitory concentration (MIC) in [7], in assay [8], in [9] and in assay [16] was over 100 µg/mL throughout. Moreover, the 50% inhibitory concentration (IC50) in [10], in [11], in assay [12], in assay [13], in assay [14] and in assay [15] was over 100 µg/mL each time.

With `C=C[C@]1(C)CCC2=C(C1)[C@H](O)C[C@H]1C(CO)=CC(=O)[C@@H](O)[C@]21C`, the minimal inhibitory concentration (MIC) (in general, the lowest concentration found to suppress growth) in assay [1] is 0.78 µg/mL (≈ 2.45 µM); in assay [2], over 100 µg/mL; in assay [3] it was over 100 µg/mL; in assay [4] it was over 100 µg/mL; in assay [5], 1.56 µg/mL (≈ 4.9 µM); in assay [6] it was 0.39 µg/mL (≈ 1.22 µM). The minimal inhibitory concentration (MIC) is 0.78 µg/mL (≈ 2.45 µM) in [7], 3.12 µg/mL (≈ 9.8 µM) in assay [8], over 100 µg/mL in assay [9] and over 100 µg/mL in [16]. The half-inhibitory concentration (IC50) in assay [10], in [11], in assay [12], in assay [13], in assay [14] and in assay [15] was over 100 µg/mL in each case.

`CC1(C)S[C@@H]2[C@H](NC(=O)[C@H](N)c3ccccc3)C(=O)N2[C@H]1C(=O)O` [AMPICILLIN]: the MIC in assay [1] is 3.12 µg/mL (≈ 8.93 µM); in assay [5], 1.56 µg/mL (≈ 4.46 µM); in [6], 0.79 µg/mL (≈ 2.26 µM); in [7], 1.56 µg/mL (≈ 4.46 µM); in assay [8] it was 3.12 µg/mL (≈ 8.93 µM); in assay [9] it was 6.25 µg/mL (≈ 17.9 µM).
